Laboratory results from article PMC12573768 (RSC Advances, 2025).
Like-named read-outs stand apart in the source and are kept apart here.

Assays:
[1] = tested on: AGEs formation in BSA-fructose model; assay: AGEs inhibition, fluorescence, BSA-fructose model; type: biochemical; conditions: 50 °C 24 hours
In short: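 Test compound and BSA-fructose solution mixed 1:1 and incubated at 50 °C for 24 h, with aminoguanidine as positive control. An aliquot of the mixture was diluted fivefold and fluorescence read at excitation 375 nm and emission 440 nm. Inhibition was calculated from control, control blank, sample and sample blank intensities. Run in triplicate; IC50 derived; mean ± SEM.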

[2] = tested on: fructosamine formation in BSA-fructose model; assay: Fructosamine inhibition, NBT assay, BSA-fructose model; type: biochemical; conditions: 50 °C 24 hours
In short: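 Test compound and BSA-fructose solution mixed 1:1 and incubated at 50 °C for 24 h, with aminoguanidine as positive control. Incubated mixture was treated with 300 μM NBT in 0.1 M sodium carbonate, pH 10.6, at 37 °C for 15 min, then absorbance read at 530 nm. Inhibition was calculated with control and sample blanks. Run in triplicate; mean ± SEM.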

[3] = Free radical scavenging activity; conditions: for IC50: read-out: (IC50 ± SEM) Antioxidant activity (DPPH radical)
In short: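 Test compound in DMSO mixed with 0.2 mM DPPH in 95% methanol (1:3 by volume) and held 1 h in the dark at room temperature. Absorbance read at 517 nm; scavenging calculated relative to control, with ascorbic acid as reference. IC50 from non-linear regression; triplicate; mean ± SEM.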

[4] = molecular target: T1, porcine pancreatic α-amylase (Sus scrofa, UniProt P00690); assay: α-Amylase inhibitory activity; type: biochemical
T1 sequence (P00690 16-511): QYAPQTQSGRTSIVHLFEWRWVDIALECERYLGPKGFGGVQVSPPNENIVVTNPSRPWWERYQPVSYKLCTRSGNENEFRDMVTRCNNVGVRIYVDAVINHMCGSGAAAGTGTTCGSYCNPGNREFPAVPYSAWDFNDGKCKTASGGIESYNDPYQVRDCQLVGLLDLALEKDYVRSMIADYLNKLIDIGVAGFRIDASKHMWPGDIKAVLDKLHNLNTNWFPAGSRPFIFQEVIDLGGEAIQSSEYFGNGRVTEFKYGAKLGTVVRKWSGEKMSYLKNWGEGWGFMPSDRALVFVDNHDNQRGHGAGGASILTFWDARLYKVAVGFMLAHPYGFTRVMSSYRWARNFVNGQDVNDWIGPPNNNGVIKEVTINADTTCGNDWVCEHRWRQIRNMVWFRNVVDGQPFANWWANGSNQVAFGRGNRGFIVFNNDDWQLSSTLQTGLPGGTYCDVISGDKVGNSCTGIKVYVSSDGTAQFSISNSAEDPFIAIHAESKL

α-glucosidase [5] = molecular target: T2, α-glucosidase (Saccharomyces cerevisiae, UniProt P53341); assay: α-Glucosidase inhibitory activity; type: biochemical
[6] = Stability under physiological conditions; type: physicochemical; conditions: 200 μM, 1X PBS pH 7.4, 37 °C, 10 days
In short: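 Test compound at 200 μM in 1X PBS, pH 7.4, incubated at 37 °C. A sample taken immediately was extracted three times with ethyl acetate, evaporated and stored at −20 °C; a second sample was extracted likewise after 10 days. Both residues were analysed by LC-MS on a C18 column.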

3T3-L1 cells = assay: MTT cytotoxicity assay; type: cell-based; conditions: 3T3-L1, up to 50 μM, 12 hours
In short: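 3T3-L1 cells grown in DMEM with 10% FBS, 1% penicillin–streptomycin and 0.2% amphotericin at 37 °C, 5% CO2. Seeded at 2.0 × 10^4 cells/well overnight, PBS-washed, then exposed to test compound (0–50 μM in DMEM) for 12 h. After washing, 0.05% MTT in DMEM for 3 h; formazan dissolved in DMSO and read at 590 nm (reference 620 nm). IC50 by non-linear regression; triplicate.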

C57BL/KsJ-db/db mice = conditions: Jung et al. ref 52; cited from earlier work
Caco-2 monolayer = conditions: Caco-2 cell model ref 55; cited from earlier work
[7] = in vivo study by Wang et al. ref 55; cited from earlier work
[8] = cited from earlier work; for Stability improvement compared to ester form: rat plasma, Yang et al. ref 58
α-glucosidase [9] = molecular target: T2, α-glucosidase; conditions: vs EGCG, Liu et al. ref 37; cited from earlier work
α-amylase = molecular target: T3, α-amylase (Sus scrofa, UniProt P00690); conditions: vs EGCG, Liu et al. ref 37; cited from earlier work
T3 sequence (P00690 16-511): T1 sequence (P00690 16-511)

T2 sequence (P53341 whole entry): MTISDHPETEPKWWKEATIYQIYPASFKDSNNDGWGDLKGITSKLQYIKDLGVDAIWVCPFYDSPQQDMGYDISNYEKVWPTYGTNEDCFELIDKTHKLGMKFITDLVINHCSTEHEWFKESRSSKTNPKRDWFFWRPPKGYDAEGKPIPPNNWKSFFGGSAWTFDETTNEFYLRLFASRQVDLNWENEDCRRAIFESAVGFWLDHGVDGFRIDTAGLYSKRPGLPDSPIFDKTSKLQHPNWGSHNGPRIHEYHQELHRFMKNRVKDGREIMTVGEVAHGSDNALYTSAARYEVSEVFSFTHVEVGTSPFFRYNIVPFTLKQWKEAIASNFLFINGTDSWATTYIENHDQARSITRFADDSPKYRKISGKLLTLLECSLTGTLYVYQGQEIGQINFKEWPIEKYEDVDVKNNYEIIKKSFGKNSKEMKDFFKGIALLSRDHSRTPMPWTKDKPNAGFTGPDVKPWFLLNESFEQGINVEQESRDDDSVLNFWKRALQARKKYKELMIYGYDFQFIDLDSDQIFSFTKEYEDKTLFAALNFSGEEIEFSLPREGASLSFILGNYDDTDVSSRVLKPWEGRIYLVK

In the case of `N=C(N)NN` [AG, Aminoguanidine, reference compound], the “Inhibition of AGEs” value ([1]; 5 mM) is reported as 43%, the “Inhibition of AGEs” value ([1]; 10 mM) is reported as 70% and the “Inhibition of fructosamine formation” value ([2]; 5 mM) is reported as 9%. The “Inhibition of fructosamine formation” value ([2]; 10 mM) was 30%.

For `C[C@H]1O[C@H](O[C@H]2[C@H](O)[C@@H](O)[C@@H](O[C@H]3[C@H](O)[C@@H](O)C(O)O[C@@H]3CO)O[C@@H]2CO)[C@H](O)[C@@H](O)[C@@H]1N[C@H]1C=C(CO)[C@@H](O)[C@H](O)[C@H]1O` (stereo partly shown) [Acarbose, reference compound], the “(IC50 ± SEM) Antioxidant activity (DPPH radical)” value ([3]; mean ± SEM, triplicate) was “No activity”.

`CCCCNC(=O)/C=C/c1ccc(O)c(O)c1` [CA4, (E)-3-(3,4-Dihydroxyphenyl)-N-butylacrylamide] gave an IC50 ([3]; mean ± SEM, triplicate) of 20.8 ± 0.45 µM, an IC50 [4] of over 500 µM and an IC50 (α-glucosidase [5]) of 38 ± 1.57 µM.

`CCCCCCNC(=O)/C=C/c1ccc(O)c(O)c1` [CA6, (E)-3-(3,4-Dihydroxyphenyl)-N-hexylacrylamide] showed an IC50 ([3]; mean ± SEM, triplicate) of 23.7 ± 0.59 µM, an IC50 [4] of over 500 µM and an IC50 (α-glucosidase [5]) of 51.5 ± 2.36 µM.

With `CCCCCCCCNC(=O)/C=C/c1ccc(O)c(O)c1` [CA8, (E)-3-(3,4-Dihydroxyphenyl)-N-octylacrylamide] the IC50 ([3]; mean ± SEM, triplicate) was 24.3 ± 0.58 µM, the IC50 [4] was over 500 µM and the IC50 (α-glucosidase [5]) was 13.7 ± 0.44 µM.

Work on `CCCCCCCCCCNC(=O)/C=C/c1ccc(O)c(O)c1` [CA10, (E)-3-(3,4-Dihydroxyphenyl)-N-decylacrylamide] yielded an IC50 ([3]; mean ± SEM, triplicate) of 23.4 ± 0.77 µM, an IC50 [4] of over 500 µM and an IC50 (α-glucosidase [5]) of 19.1 ± 0.64 µM.

Compound `CCCCCCCCCCCCNC(=O)/C=C/c1ccc(O)c(O)c1` [CA12, (E)-3-(3,4-Dihydroxyphenyl)-N-dodecylacrylamide] has an IC50 ([3]; mean ± SEM, triplicate) of 16.4 ± 0.48 µM, an IC50 [4] of 72.8 ± 1.83 µM and an IC50 (α-glucosidase [5]) of 17.4 ± 0.87 µM.

For `CCCCCCCCCCCCCCNC(=O)/C=C/c1ccc(O)c(O)c1` [CA14, (E)-3-(3,4-Dihydroxyphenyl)-N-tetradecylacrylamide], the “Inhibition of AGEs” value ([1]; 5 mM) was 44%, the “Inhibition of AGEs” value ([1]; 10 mM) was 79% and the “Antioxidant activity relative to 15c” value ([3]; ratio of DPPH IC50 values, vs 15c) was 1.2 fold. For the same compound, the “Antioxidant activity relative to CA” value ([3]; ratio of DPPH IC50 values, vs CA) was 2.5 times, the “Antioxidant activity relative to Vitamin C” value ([3]; ratio of DPPH IC50 values, vs Vitamin C) was 2.3 fold and the IC50 ([3]; mean ± SEM, triplicate) was 14 ± 0.38 µM. For the same compound, the “Inhibition of fructosamine formation” value ([2]; 5 mM) was 33%, the “Inhibition of fructosamine formation” value ([2]; 10 mM) was 70% and the IC50 [4] was 27 ± 0.83 µM. The IC50 (α-glucosidase [5]) was 1.94 ± 0.06 µM, the “α-Glucosidase inhibition potency relative to parent CA” value (α-glucosidase [5]; ratio of IC50 values, vs CA) was 6392 times and the “α-Glucosidase inhibition potency relative to acarbose” value (α-glucosidase [5]; ratio of IC50 values, vs acarbose) was 113 times. The “Stability under physiological conditions (degradation by LC-MS)” value [6] was “did not exhibit any degradation” and the “Cytotoxicity (cell viability, MTT)” value (3T3-L1 cells) was “no significant cytotoxicity”.

`CCCCCCCCCCCCCCCCNC(=O)/C=C/c1ccc(O)c(O)c1` [CA16, (E)-3-(3,4-Dihydroxyphenyl)-N-hexadecylacrylamide] showed an IC50 ([3]; mean ± SEM, triplicate) of 15.1 ± 0.3 µM, an IC50 [4] of 58.4 ± 2.68 µM and an IC50 (α-glucosidase [5]) of 24.8 ± 0.46 µM.

For `O=C(O)/C=C/c1ccc(O)c(O)c1` [CA, Caffeic acid], the “Blood glucose lowering effect” value (C57BL/KsJ-db/db mice) is given as “significant blood glucose lowering effect”, the IC50 ([3]; mean ± SEM, triplicate) is given as 34.3 ± 0.52 µM and the Caco-2 monolayer permeability (Caco-2 monolayer) is given as “poor”. The Bioavailability [7] was 14.70%.

For `O=C(/C=C/c1ccc(O)c(O)c1)NCCc1ccccc1` [CAPA, caffeic acid phenethyl amide], the “Stability improvement compared to ester form” value ([8]; 25 °C) is listed as 118 fold and the “Stability improvement compared to ester form” value ([8]; 37 °C) is listed as 77 fold.

In the case of `O=C(/C=C/c1ccc(O)c(O)c1)OCCc1ccccc1` [CAPE, caffeic acid phenethyl ester], the “Stability in rat plasma” value ([8]; esterases ref 57) is listed as “rapid decomposition”.

For `O=C1O[C@H]([C@@H](O)CO)C(O)=C1O` [Vitamin C, L-ascorbic acid, reference compound], the IC50 ([3]; mean ± SEM, triplicate) was 32.7 ± 0.47 µM, the “(IC50 ± SEM) α-Amylase inhibition” value ([4]; mean ± SEM, triplicate) was “No activity” and the “(IC50 ± SEM) α-Glucosidase inhibition” value (α-glucosidase [5]; mean ± SEM, triplicate) was “No activity”.

For EGCG palmitate, the “α-Glucosidase inhibition better than EGCG” value (α-glucosidase [9]) is given as 52 times and the “α-Amylase inhibition better than EGCG” value (α-amylase) is given as 4.5 times.
